Data on one compound can be found in PubChem BioAssay AID588416 (The Scripps Research Institute Molecular Screening Center, 2011).

The assay deals with Protein-arginine deiminase type-4 (Homo sapiens) (UniProt Q9UM07). In words: PAD4 enzyme inhibition, citrulline production – biochemical, colorimetric substrate assay, assay provider data, 0-50 µM, late-stage follow-up (AID 588416). To be noted: recombinant PAD4, BAEE substrate, citrulline colorimetric absorbance. The method, boiled down: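 Test system: Recombinant PAD4 | Input: 0.2 µM PAD4 | Repeats: Duplicate measurements per compound concentration | Read-out: IC50 from dose-response fit | Timing: 15 min + 15 min at 37 °C | Medium: Tris-HCl pH 7.6, CaCl2, DTT | Measured by: Colorimetric citrulline absorbance at 540 nm, diacetyl monoxime–thiosemicarbazide development | Also added: BAEE arginine ester substrate, 10 mM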

Calls of active or inactive are those of the source.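 How the source made its calls: active means IC50 at or below 1000 nM; inactive means IC50 above 1000 nM.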

Chain of Protein-arginine deiminase type-4 (Homo sapiens) (Q9UM07 whole entry, looked up): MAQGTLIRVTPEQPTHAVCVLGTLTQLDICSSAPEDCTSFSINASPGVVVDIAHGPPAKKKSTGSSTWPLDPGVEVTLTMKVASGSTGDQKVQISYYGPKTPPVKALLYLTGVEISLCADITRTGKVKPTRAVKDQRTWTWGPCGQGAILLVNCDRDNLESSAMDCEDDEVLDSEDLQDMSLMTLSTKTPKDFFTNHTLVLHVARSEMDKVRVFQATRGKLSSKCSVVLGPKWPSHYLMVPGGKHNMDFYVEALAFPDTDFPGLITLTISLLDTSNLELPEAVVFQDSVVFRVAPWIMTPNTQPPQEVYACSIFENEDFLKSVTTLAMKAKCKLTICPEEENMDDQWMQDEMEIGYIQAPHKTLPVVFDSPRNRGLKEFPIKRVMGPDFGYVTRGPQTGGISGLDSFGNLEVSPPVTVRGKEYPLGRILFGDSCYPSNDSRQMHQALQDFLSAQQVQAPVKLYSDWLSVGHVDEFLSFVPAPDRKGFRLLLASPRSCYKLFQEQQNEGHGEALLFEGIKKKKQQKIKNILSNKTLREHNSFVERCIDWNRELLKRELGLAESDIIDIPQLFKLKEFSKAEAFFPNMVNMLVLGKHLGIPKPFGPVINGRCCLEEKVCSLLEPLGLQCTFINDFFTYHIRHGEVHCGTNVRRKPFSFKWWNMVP

Regarding `O=C1C=C(Br)C(=O)c2ncccc21`, the IC50 entry was “inactive”.
